Laboratory results published in ChEMBL document CHEMBL3272033, “Physicochemical and pharmacological studies of some 8-substituted decahydroisoquinolines” (J Med Chem, 1976).

Assays:
[1] = Effect on transmembrane action potential in dog purkinje cells assessed as average rising velocity at 20 mg/l after 20 mins in presence of 5.4 mM/l K+ relative to control; format: functional, Canis lupus familiaris
Procedure, shortened: (§1)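 Canine Purkinje false-tendon preparations from pentobarbital-anesthetized dogs, in oxygenated Tyrode at 37 °C with KCl 2.7 or 5.4 mM. Compound given by bolus to the final bath concentration. TMAP recorded by intracellular glass microelectrode before dosing and 2–20 min after. ARV of phase 0 (V/s) and activation time (ms) expressed as % change from control at 20 min. Two preparations per compound.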

[2] = Effect on transmembrane action potential in dog purkinje cells assessed as change in activation time at 10 mg/l after 20 mins in presence of 5.4 mM/l K+ relative to control; format: functional, Canis lupus familiaris; procedure, shortened: as §1
[3] = Effect on transmembrane action potential in dog purkinje cells assessed as change in activation time at 30 mg/l after 20 mins in presence of 2.7 mM/l K+ relative to control; format: functional, Canis lupus familiaris; procedure, shortened: as §1
[4] = Effect on transmembrane action potential in dog purkinje cells assessed as change in activation time at 20 mg/l after 20 mins in presence of 5.4 mM/l K+ relative to control; format: functional, Canis lupus familiaris; procedure, shortened: as §1
[5] = species: Homo sapiens; assay: Drug absorption in buccal cavity in human at pH 9.3 after 5 mins by UV spectrometry; format: ADME, organism-based; conditions: in vivo, other, pH 9.3, 5 min
Procedure, shortened: (§2)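 3 mg compound in 25 ml buffer (0.1 M phosphate pH 5.50 or 7.50; tetraborate pH 9.30) swished in the mouth for 5 min, expelled, and combined with a 10 ml water rinse. Made up to 50 ml; aliquot basified to pH 10 and ether-extracted, then back-extracted into 0.1 N HCl. UV absorbance read at λmax against Beer's law plots; the unrecovered fraction is taken as % absorbed. One to three subjects.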

[6] = tested on: Mus musculus; assay: Antiarrhythmic activity in ip dosed Swiss-Webster albino mouse assessed as prevention of chloroform-induced ventricular fibrillation; format: functional, Heart
[7] = tested on: Heart; assay: Antiarrhythmic activity in Hartley guinea pig atria assessed as change in maximum driving rate at 58.6 uM/l after 5 mins; format: functional, Cavia porcellus
Procedure, shortened: (§3)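 Spontaneously beating isolated atria held under initial tension; bath fluid changed every 10 min; stabilised about 1 h. Maximum driving rate found with 1-ms square pulses at 50% above threshold voltage, 10 s every 30 s; the frequency just before failure of following is the MDR. Control is the mean of two determinations. Spontaneous rate recorded by tachograph. Values are % change from control at peak response, generally 5–30 min.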

[8] = Effect on transmembrane action potential in dog purkinje cells assessed as change in amplitude at 30 mg/l after 20 mins in presence of 2.7 mM/l K+ relative to control; format: functional, Canis lupus familiaris
Procedure, shortened: (§4)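 Purkinje false tendons with attached myocardium came from adult dogs (10–15 kg) anesthetized with pentobarbital 30 mg/kg iv. Tissue was bathed in Tyrode (KCl 2.7 or 5.4 mM) gassed with 95% O2-5% CO2 at 37 °C and impaled with glass microelectrodes. Compound was given as a bolus to the final bath concentration, with records at 2–20 min. Two preparations per compound; % change from control at 20 min.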

[9] = tested on: Heart; assay: Antiarrhythmic activity in Hartley guinea pig atria assessed as change in spontaneous rate at 58.6 uM/l after 5 mins; format: functional, Cavia porcellus; procedure, shortened: as §3
[10] = Effect on transmembrane action potential in dog purkinje cells assessed as average rising velocity at 10 mg/l after 20 mins in presence of 5.4 mM/l K+ relative to control; format: functional, Canis lupus familiaris; procedure, shortened: as §1
[11] = species: Homo sapiens; assay: Drug absorption in buccal cavity in human at pH 5.50 after 5 mins by UV spectrometry; format: ADME, organism-based; conditions: in vivo, other, pH 5.5, 5 min; procedure, shortened: as §2
[12] = species: Homo sapiens; assay: Drug absorption in buccal cavity in human at pH 7.50 after 5 mins by UV spectrometry; format: ADME, organism-based; conditions: in vivo, other, pH 7.5, 5 min; procedure, shortened: as §2
[13] = Effect on transmembrane action potential in dog purkinje cells assessed as average rising velocity at 30 mg/l after 20 mins in presence of 2.7 mM/l K+ relative to control; format: functional, Canis lupus familiaris; procedure, shortened: as §1
[14] = tested on: Mus musculus; assay: Toxicity in ip dosed Swiss-Webster albino mouse; format: organism-based; conditions: in vivo
[15] = Effect on transmembrane action potential in dog purkinje cells assessed as change in amplitude at 20 mg/l after 20 mins in presence of 5.4 mM/l K+ relative to control; format: functional, Canis lupus familiaris; procedure, shortened: as §4
[16] = Effect on transmembrane action potential in dog purkinje cells assessed as change in amplitude at 10 mg/l after 20 mins in presence of 5.4 mM/l K+ relative to control; format: functional, Canis lupus familiaris; procedure, shortened: as §4
[17] = Therapeutic index, ratio of LD50 for toxicity to ED50 for antiarrhythmic activity in ip dosed Swiss-Webster albino mouse; format: organism-based, Heart; conditions: in vivo, read-out: Ratio LD50/ED50
[18] = tested on: Homo sapiens; assay: Toxicity in human assessed as numbness at 5 x 10' -5 M administered topically to buccal cavity measured up to 15 to 20 mins; format: organism-based; conditions: in vivo, topical_or_ocular, 50 µM
[19] = Effect on transmembrane action potential in dog purkinje cells assessed as change in amplitude at 20 mg/l after 20 mins in presence of 2.7 mM/l K+ relative to control; format: functional, Canis lupus familiaris; procedure, shortened: as §4
[20] = Effect on transmembrane action potential in dog purkinje cells assessed as change in amplitude at 10 mg/l after 20 mins in presence of 2.7 mM/l K+ relative to control; format: functional, Canis lupus familiaris; procedure, shortened: as §4
[21] = tested on: Heart; assay: Antiarrhythmic activity in Hartley guinea pig atria assessed as change in maximum driving rate at 55.0 uM/l after 5 mins; format: functional, Cavia porcellus; procedure, shortened: as §3
[22] = Effect on transmembrane action potential in dog purkinje cells assessed as average rising velocity at 20 mg/l after 20 mins in presence of 2.7 mM/l K+ relative to control; format: functional, Canis lupus familiaris; procedure, shortened: as §1
[23] = tested on: Heart; assay: Antiarrhythmic activity in Hartley guinea pig atria assessed as change in spontaneous rate at 55.0 uM/l after 5 mins; format: functional, Cavia porcellus; procedure, shortened: as §3
[24] = Dissociation constant, pKa of the compound in 0.01 M potassium hydrogen phthalate; format: physicochemical
Procedure, shortened: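 pKa by potentiometric titration with 0.01 M potassium hydrogen phthalate in a thermostated vessel, stirred, under nitrogen bubbling, using glass and calomel electrodes. pKa is the mean pH at half-neutralization from four titrations. Endpoints were taken from parallel tangents on either side of the inflection.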

[25] = Effect on transmembrane action potential in dog purkinje cells assessed as average rising velocity at 10 mg/l after 20 mins in presence of 2.7 mM/l K+ relative to control; format: functional, Canis lupus familiaris; procedure, shortened: as §1
[26] = Effect on transmembrane action potential in dog purkinje cells assessed as change in activation time at 10 mg/l after 20 mins in presence of 2.7 mM/l K+ relative to control; format: functional, Canis lupus familiaris; procedure, shortened: as §1
[27] = Effect on transmembrane action potential in dog purkinje cells assessed as change in activation time at 20 mg/l after 20 mins in presence of 2.7 mM/l K+ relative to control; format: functional, Canis lupus familiaris; procedure, shortened: as §1
[28] = Effect on transmembrane action potential in dog purkinje cells assessed as change in amplitude at 50 mg/l after 20 mins in presence of 2.7 mM/l K+ relative to control; format: functional, Canis lupus familiaris; procedure, shortened: as §4
[29] = Effect on transmembrane action potential in dog purkinje cells assessed as average rising velocity at 40 mg/l after 20 mins in presence of 5.4 mM/l K+ relative to control; format: functional, Canis lupus familiaris; procedure, shortened: as §1
[30] = Effect on transmembrane action potential in dog purkinje cells assessed as average rising velocity at 25 mg/l after 20 mins in presence of 2.7 mM/l K+ relative to control; format: functional, Canis lupus familiaris; procedure, shortened: as §1
[31] = tested on: Heart; assay: Antiarrhythmic activity in Hartley guinea pig atria assessed as change in maximum driving rate at 55.2 uM/l after 5 mins; format: functional, Cavia porcellus; procedure, shortened: as §3
[32] = tested on: Heart; assay: Antiarrhythmic activity in Hartley guinea pig atria assessed as change in spontaneous rate at 55.2 uM/l after 5 mins; format: functional, Cavia porcellus; procedure, shortened: as §3
[33] = Effect on transmembrane action potential in dog purkinje cells assessed as change in activation time at 40 mg/l after 20 mins in presence of 5.4 mM/l K+ relative to control; format: functional, Canis lupus familiaris; procedure, shortened: as §4
[34] = Effect on transmembrane action potential in dog purkinje cells assessed as change in amplitude at 40 mg/l after 20 mins in presence of 5.4 mM/l K+ relative to control; format: functional, Canis lupus familiaris; procedure, shortened: as §4
[35] = Effect on transmembrane action potential in dog purkinje cells assessed as average rising velocity at 50 mg/l after 20 mins in presence of 2.7 mM/l K+ relative to control; format: functional, Canis lupus familiaris; procedure, shortened: as §1
[36] = Effect on transmembrane action potential in dog purkinje cells assessed as change in activation time at 25 mg/l after 20 mins in presence of 2.7 mM/l K+ relative to control; format: functional, Canis lupus familiaris; procedure, shortened: as §1
[37] = Effect on transmembrane action potential in dog purkinje cells assessed as change in activation time at 50 mg/l after 20 mins in presence of 2.7 mM/l K+ relative to control; format: functional, Canis lupus familiaris; procedure, shortened: as §4
[38] = Effect on transmembrane action potential in dog purkinje cells assessed as change in amplitude at 25 mg/l after 20 mins in presence of 2.7 mM/l K+ relative to control; format: functional, Canis lupus familiaris; procedure, shortened: as §4
[39] = tested on: Heart; assay: Antiarrhythmic activity in Hartley guinea pig atria assessed as change in maximum driving rate at 73.2 uM/l after 5 mins; format: functional, Cavia porcellus; procedure, shortened: as §3
[40] = tested on: Heart; assay: Antiarrhythmic activity in Hartley guinea pig atria assessed as change in spontaneous rate at 36.6 uM/l after 5 mins; format: functional, Cavia porcellus; procedure, shortened: as §3
[41] = tested on: Heart; assay: Antiarrhythmic activity in Hartley guinea pig atria assessed as change in spontaneous rate at 73.2 uM/l after 5 mins; format: functional, Cavia porcellus; procedure, shortened: as §3
[42] = tested on: Heart; assay: Antiarrhythmic activity in Hartley guinea pig atria assessed as change in maximum driving rate at 36.6 uM/l after 5 mins; format: functional, Cavia porcellus; procedure, shortened: as §3
[43] = tested on: Heart; assay: Antiarrhythmic activity in Hartley guinea pig atria assessed as reversible decrease in maximum driving rate compound treated for 5 mins measured up to 2 hrs post washout; format: functional, tissue-based; conditions: Cavia porcellus
Procedure, shortened: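 After compound exposure the bath was washed out. Two MDR determinations were made every 15 min for up to 2 h to follow reversibility and recovery toward control. Bath fluid was changed every 10 min.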

Structure (SMILES) | Activity [1] | Activity [2] | Activity [4] | Drug absorption [5] | ED50 [6] | Activity [10] | Drug absorption [11] | Drug absorption [12] | LD50 [14] | Activity [15] | Activity [16] | selectivity ratio [17] | Activity [18] | Activity [20] | pKa [24] | Activity [25] | Activity [26] | also measured
CN1CC[C@H]2CCC[C@@H](NC(=O)c3ccc(Cl)c(Cl)c3)[C@@H]2C1 (mixture of isomers) | -58% | 18% | 42% | 59.3% | 104 µmol/kg | -30% | 20.5% | 25.7% | 1304 | -5% | -11% | 12.7 | – | – | – | – | – | Activity [3]: 81%; Activity [7]: -45%; Activity [8]: -23%; Activity [9]: -41.2%; Activity [13]: -72%
COc1cc(C(=O)O[C@@H]2CCC[C@@H]3CCN(C)C[C@H]32)cc(OC)c1OC (mixture of isomers) | -71% | 530% | 300% | 69.5% | 74 µmol/kg | -50% | 17.1% | 19.7% | 338 | -17% | -7% | 4.5 | Toxic | -12% | 8.82 | -6% | 131% | Activity [19]: -15%; Activity [21]: -54.5%; Activity [22]: -58%; Activity [23]: -42.4%; Activity [27]: 389%
COc1cc(C(=O)N[C@@H]2CCC[C@@H]3CCN(C)C[C@H]32)cc(OC)c1OC (mixture of isomers) | -29% | -4% | -1% | 31.1% | 124 µmol/kg | -24% | 5.5% | 18.1% | 835 | 0% | 0% | 6.7 | – | 0% | 8.75 | -9% | 2% | Activity [28]: -8%; Activity [29]: -50%; Activity [30]: -19%; Activity [31]: -13.3%; Activity [32]: -14.4%; Activity [33]: -1%; Activity [34]: -6%; Activity [35]: -44%; Activity [36]: 23%; Activity [37]: 105%; Activity [38]: -2%
CN1CC[C@H]2CCC[C@@H](OC(=O)c3ccccc3)[C@H]2C1 (relative stereo) | – | – | – | 81.8% | 245 µmol/kg | – | 29.7% | 46% | 900 | – | – | 3.7 | Toxic | – | 9.05 | – | – | Activity [39]: -55.5%; Activity [40]: -23%; Activity [41]: -57.8%; Activity [42]: -24.5%; Activity [43]: Dose-dependent effect
